From ChEMBL document CHEMBL3867488 (ACS Med Chem Lett, 2016) come the findings set out here.

Data set [1] has as its target T1, Oxysterols receptor LXR-beta (Homo sapiens) (UniProt P55055).
T1 sequence (whole entry): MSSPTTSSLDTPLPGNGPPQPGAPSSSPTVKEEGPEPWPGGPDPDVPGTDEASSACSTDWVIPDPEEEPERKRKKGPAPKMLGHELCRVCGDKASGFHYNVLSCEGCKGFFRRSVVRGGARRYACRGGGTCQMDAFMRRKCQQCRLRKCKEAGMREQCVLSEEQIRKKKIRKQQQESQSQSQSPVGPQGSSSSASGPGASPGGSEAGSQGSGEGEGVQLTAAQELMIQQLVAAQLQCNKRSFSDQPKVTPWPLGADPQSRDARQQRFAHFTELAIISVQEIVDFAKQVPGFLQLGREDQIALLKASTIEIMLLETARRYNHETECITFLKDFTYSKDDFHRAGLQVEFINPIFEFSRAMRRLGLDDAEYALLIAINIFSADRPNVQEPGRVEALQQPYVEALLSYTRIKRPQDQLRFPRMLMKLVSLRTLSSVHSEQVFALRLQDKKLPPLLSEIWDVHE
Briefly: Agonist activity at LXR-beta in human whole blood assessed as ABCG1 gene induction by measuring ABCA1 mRNA level after 4 hrs by SYBR-Green dye-based Q-PCR analysis relative to pan agonist 2-(4-(5-(5-cyano-1-(2,4-difluorobenzyl)-6-oxo-4-(trifluoromethyl)-1,6-dihydropyridin-2-yl)thiophen-2-yl)-3-methylphenyl)acetic acid. Type of data set: tissue-based.

A short description of data set [2]: Agonist activity at LXR-beta in cynomolgus monkey whole blood assessed as ABCA1 gene induction by measuring ABCA1 mRNA level after 4 hrs by SYBR-Green dye-based Q-PCR analysis. As to conditions: Macaca fascicularis. Type of data set: tissue-based.
Data set [3] has as its system Cynomolgus monkey. Briefly: In vivo agonist activity at LXR-beta in cynomolgus monkey assessed as ABCG1 gene induction by measuring total RNA level at 1 mg/kg, po qd administered via gavage for 14 days measured after 5 to 6 hrs of last-dose relative to control. Type of data set: functional, Macaca fascicularis. In outline:
(§1)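 Cynomolgus monkeys dosed daily for 14 days. ABCG1 mRNA induction measured in blood cells on day 14 and expressed as fold change. Plasma drug concentration taken about 5 h post-dose. Plasma triglycerides also measured against baseline, with significance by ANOVA.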

Data set [4] concerns the target T2, Oxysterols receptor LXR-alpha (Homo sapiens, UniProt Q13133).
T2 sequence (Q13133 whole entry): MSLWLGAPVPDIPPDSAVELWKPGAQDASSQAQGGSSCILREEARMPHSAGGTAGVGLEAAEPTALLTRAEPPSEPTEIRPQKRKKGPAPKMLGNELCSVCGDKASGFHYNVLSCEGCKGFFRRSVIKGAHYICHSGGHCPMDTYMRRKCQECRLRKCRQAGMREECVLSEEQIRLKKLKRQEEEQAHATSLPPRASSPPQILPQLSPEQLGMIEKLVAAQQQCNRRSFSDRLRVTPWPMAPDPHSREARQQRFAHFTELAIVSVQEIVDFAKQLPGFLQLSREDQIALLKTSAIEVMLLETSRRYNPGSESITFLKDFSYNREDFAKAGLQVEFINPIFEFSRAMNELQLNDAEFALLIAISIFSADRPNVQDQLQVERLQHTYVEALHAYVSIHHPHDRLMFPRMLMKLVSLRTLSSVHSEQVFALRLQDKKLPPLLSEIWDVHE
Nature of the data set: Agonist activity at human LXR-alpha expressed in African green monkey CV1 cells measured after 18 to 20 hrs by luciferase reporter gene assay relative to pan agonist 1-(2,4-difluorobenzyl)-2-oxo-6-(4-phenoxyphenyl)-4-(trifluoromethyl)-1,2-dihydropyridine-3-carbonitrile. In kind it is cell-based. Conditions: CV-1, human; read-out: Efficacy. For orientation: Reporter assays use an easily measured gene product as a stand-in for the process of interest.

Data set [5] addresses T3, Nuclear receptor subfamily 1 group I member 2 (Homo sapiens, UniProt O75469).
T3 sequence (O75469 whole entry): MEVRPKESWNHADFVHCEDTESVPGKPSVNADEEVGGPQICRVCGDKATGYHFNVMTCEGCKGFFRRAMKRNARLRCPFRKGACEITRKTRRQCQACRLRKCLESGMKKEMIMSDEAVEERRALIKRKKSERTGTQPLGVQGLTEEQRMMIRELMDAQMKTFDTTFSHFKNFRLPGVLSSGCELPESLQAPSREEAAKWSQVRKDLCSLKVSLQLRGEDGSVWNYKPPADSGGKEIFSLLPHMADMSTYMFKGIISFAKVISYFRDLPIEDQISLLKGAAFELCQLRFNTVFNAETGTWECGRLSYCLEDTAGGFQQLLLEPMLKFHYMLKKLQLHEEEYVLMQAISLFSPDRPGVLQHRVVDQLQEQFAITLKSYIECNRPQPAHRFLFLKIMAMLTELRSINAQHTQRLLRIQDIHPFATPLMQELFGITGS
Briefly: Agonist activity at human PXR expressed in human HepG2 cells assessed as induction of CYP3A4 measured after 24 hrs by AlamarBlue dye-based luciferase reporter gene assay relative to control. In kind it is cell-based. As to conditions: hepg2, 24 h. Background: Resazurin is reduced to fluorescent resorufin, in cell work by metabolically active cells.

For data set [6], the system named is Cynomolgus monkey. Briefly: In vivo agonist activity at LXR-beta in cynomolgus monkey assessed as ABCG1 gene induction by measuring total RNA level at 0.3 mg/ kg, po qd administered via gavage for 14 days measured 5 to 6 hrs post-dose. Type of data set: functional, Macaca fascicularis. In outline: as §1
The target in data set [7] is T4, Oxysterols receptor LXR-beta (Homo sapiens, UniProt P55055).
T4 sequence (P55055 whole entry): T1 sequence (whole entry)
Nature of the data set: Agonist activity at LXR-beta in human HeLa cells assessed as induction of ABCA1 by beta-galactosidase/luciferase reporter gene assay. Type of data set: cell-based. A digest of the protocol:
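HeLa cells carrying endogenous LXRα and LXRβ receptors, transfected with an ABCA1 LXREx3 reporter construct; agonist-driven reporter induction measured.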

Structures are written as SMILES.

`CC(C)(O)c1cn(-c2ccc(-c3cc(F)c(CO)c(S(C)(=O)=O)c3)cc2F)c(C(C)(C)c2c(Cl)cccc2Cl)n1` [BMS-852927]: the Efficacy in data set [1] was found to be 26%. Besides, the EC50 (in general, the concentration at which the effect is half-maximal) in data set [2] worked out at 5 nM; in data set [7], 0.6 nM. In addition, the results for the “fold change (FC)” value in data set [3] and in data set [6] were 11 and 15, respectively. Besides, the Emax in data set [4] stood at 20%. In addition, in data set [5], the Activity was 108%.
